Measurements taken from ChEMBL document CHEMBL5500387, “Design, synthesis of combretastatin A-4 piperazine derivatives as potential antitumor agents by inhibiting tubulin polymerization and inducing autophagy in HCT116 cells” (Eur J Med Chem, 2024).
pIC50: −log10 of the molar value. Active and inactive are the calls of the source. No cut-off for these calls is given here.

Key:
[1] = test system: HCT-116; assay: Cytotoxicity against human HCT-116 cells assessed as inhibition of cell proliferation measured after 72 hrs by CCK-8 assay; type: functional, cell-based; settings: HCT-116, 72 h
Method in brief: (§1)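 Cells seeded at 2×10^3 per well and grown overnight in 10% FBS medium: HCT116 in McCoy's 5A, A549 and AGS in F-12K, SK-MES-1 in DMEM. Compounds added at varied concentrations with 0.1% DMSO control, 72 h at 37 °C. 10% CCK-8 for 2 h, then A450 read. Survival = (As−Ab)/(Ac−Ab)×100%. IC50 from curve fitting.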

[2] = test system: SK-MES-1; assay: Cytotoxicity against human SK-MES-1 cells assessed as inhibition of cell proliferation measured after 72 hrs by CCK-8 assay; type: functional, cell-based; settings: SK-MES-1, 72 h; method in brief: as §1
[3] = Selectivity index, ratio of IC50 for human NCM460 cells to IC50 for human HCT-116 cells; type: toxicity; settings: NCM460 cells and HCT-116 cells, read-out: Ratio IC50
Method in brief: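 The selectivity index is IC50 in NCM460 normal colonic epithelial cells (RPMI-1640, 10% FBS) divided by IC50 in HCT116. Both were measured by 72 h CCK-8 viability at 2×10^3 cells/well with A450 read-out.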

[4] = target: T1, Tubulin (Homo sapiens) (UniProt P68371+Q9H4B7+P0DPH7+P68366+Q13509+Q71U36+P04350+Q3ZCM7+P07437+P68363+Q9BQE3+Q6PEY2+Q13885+Q9BVA1+Q9BUF5); assay: Disruption of microtubule network in human HCT-116 cells at 0.1 to 0.3 uM measured after 48 hrs by immunofluorescent staining based analysis; type: cell-based; settings: dose 0.1-0.3 µM
Method in brief: (§2)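 HCT116 cells (1×10^5/well suspension) settled on glass slides overnight at 37 °C, 5% CO2. Treated 48 h with 0.1, 0.2 or 0.3 μM, or 0.1% DMSO. Fixed in 4% paraformaldehyde, permeabilised with 0.5% Triton X-100, blocked. Anti-α-tubulin (1:4000) at 4 °C overnight, then Alexa488 anti-mouse IgG 1 h. DAPI mount, confocal imaging.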

[5] = target: T1, Tubulin (Homo sapiens); assay: Inhibition of tubulin polymerization in human HCT-116 cells measured after 48 hrs by immunofluorescent staining based analysis; type: cell-based; settings: dose 0.1-0.3 µM; method in brief: as §2
[6] = test system: HCT-116; assay: Induction of cell cycle arrest in human HCT-116 cells assessed as accumulation of cells at G2/M phase at 0.1 uM measured after 24 hrs by PI/RNase staining based flow cytometry analysis (reference value: 28.83%); type: functional
[7] = test system: HCT-116; assay: Induction of cell cycle arrest in human HCT-116 cells assessed as accumulation of cells at G2/M phase at 0.2 uM measured after 24 hrs by PI/RNase staining based flow cytometry analysis (reference value: 28.83%); type: functional
[8] = test system: HCT-116; assay: Induction of cell cycle arrest in human HCT-116 cells assessed as accumulation of cells at G2/M phase at 0.3 uM measured after 24 hrs by PI/RNase staining based flow cytometry analysis (reference value: 28.83%); type: functional
[9] = test system: HCT-116; assay: Induction of cell cycle arrest at G2/M phase in human HCT-116 cells assessed as reduction in Cdc-2 protein expression measured after 48 hrs by Western blot analysis; type: functional, cell-based; settings: dose 0.1-0.3 µM
Method in brief: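 HCT116 cells given 0.1, 0.2 or 0.3 μM for 48 h, with 0.1% DMSO control. Lysates run on SDS-PAGE and blotted to PVDF. Probed with anti-Cdc2 and anti-Cyclin B1 (1:1000), β-actin as loading control, HRP secondary, and chemiluminescence. Band quantities expressed relative to control set to 1. Three independent experiments.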

[10] = test system: HCT-116; assay: Induction of autophagy in human HCT-116 cells assessed as downregulation of p62 protein level measured after 24 hrs by Western blot analysis; type: functional, cell-based; settings: dose 0.1-0.3 µM
Method in brief: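 HCT116 cells exposed for 24 h to 0.1, 0.2 or 0.3 μM. Lysed on ice and protein measured by BCA. […] Milk-blocked, probed with anti-LC3A/B or anti-phospho-SQSTM1/p62 (1:1000) plus β-actin, then HRP anti-rabbit and chemiluminescence. Bands normalised to control set to 1. Three independent experiments.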

[11] = test system: A549; assay: Induction of cell cycle arrest in human A549 cells assessed as accumulation of cells at S phase at 0.1 uM measured after 24 hrs by PI/RNase staining based analysis (reference value: 24.95%); type: functional
[12] = test system: A549; assay: Induction of cell cycle arrest in human A549 cells assessed as accumulation of cells at G2/M phase at 0.1 uM measured after 24 hrs by PI/RNase staining based analysis (reference value: 10.22%); type: functional
[13] = test system: A549; assay: Induction of cell cycle arrest in human A549 cells assessed as accumulation of cells at S phase at 0.2 uM measured after 24 hrs by PI/RNase staining based analysis (reference value: 24.95%); type: functional
[14] = test system: A549; assay: Induction of cell cycle arrest in human A549 cells assessed as accumulation of cells at G2/M phase at 0.2 uM measured after 24 hrs by PI/RNase staining based analysis (reference value: 10.22%); type: functional
[15] = test system: A549; assay: Induction of cell cycle arrest in human A549 cells assessed as accumulation of cells at G0/G1 phase at 0.3 uM measured after 24 hrs by PI/RNase staining based analysis (reference value: 41.91%); type: functional
[16] = test system: A549; assay: Induction of apoptosis in human A549 cells assessed as early apoptotic cells at 0.1 uM measured after 24 hrs by Annexin V-APC/PI staining based flow cytometry analysis (reference value: 1.73%); type: functional
[17] = test system: A549; assay: Induction of apoptosis in human A549 cells assessed as live cells at 0.2 uM measured after 24 hrs by Annexin V-APC/PI staining based flow cytometry analysis (reference value: 96.91%); type: functional
[18] = test system: A549; assay: Induction of apoptosis in human A549 cells assessed as early apoptotic cells at 0.2 uM measured after 24 hrs by Annexin V-APC/PI staining based flow cytometry analysis (reference value: 1.73%); type: functional
[19] = test system: A549; assay: Induction of apoptosis in human A549 cells assessed as early apoptotic cells at 0.3 uM measured after 24 hrs by Annexin V-APC/PI staining based flow cytometry analysis (reference value: 1.73%); type: functional
[20] = test system: HCT-116; assay: Antitumor activity against human HCT-116 cells xenografted in female BALB/c nude mouse assessed as tumor growth inhibition at 20 mg/kg, ip administered every 2 days for 20 days by vernier caliper relative to control; type: functional; settings: HCT-116, 480 h, time 20 day, read-out: TGI
Method in brief: (§3)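 HCT116 cells (5×10^7/0.2 mL/mouse) injected subcutaneously beside the right forelimb of 5-week-old female BALB/c nude mice. At 100 mm³ tumour volume, mice randomised by weight and tumour size into four groups of ten. Saline vehicle control ip. Dosing for 20 days, then euthanasia and tumour weighing. Caliper diameters used; volume = W²×L/2.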

[21] = test system: HCT-116; assay: Antitumor activity against human HCT-116 cells xenografted in female BALB/c nude mouse assessed as tumor growth inhibition at 40 mg/kg, ip administered every 2 days for 20 days by vernier caliper relative to control; type: functional; settings: HCT-116, 480 h, time 20 day, read-out: TGI; method in brief: as §3

COc1ccc(/C=C(/C(=O)N2CCN(c3ccc(C)cc3)CC2)c2cc(OC)c(OC)c(OC)c2)cc1O
pIC50 [1]: 6.64
pIC50 [2]: 6.37
selectivity ratio [3]: 4.8
Activity [4]: Active
inhibition [5]: Dose-Dependent Effect
Activity [6]: 33.79%
Activity [7]: 44.67%
Activity [8]: 88.26%
Activity [9]: Dose-Dependent Effect
Activity [10]: Dose-Dependent Effect
Activity [11]: 24.95%
Activity [12]: 5.75%
Activity [13]: 13.76%
Activity [14]: 8.51%
Activity [15]: 87.18%
Activity [16]: 10.34%
Activity [17]: 76.79%
Activity [18]: 17.43%
Activity [19]: 21.09%
inhibition in vivo at 20 mg/kg [20]: 1.48%
inhibition in vivo at 40 mg/kg [21]: 12.7%
